The values that follow come from ChEMBL document CHEMBL4152246, “Natural oxyprenylated coumarins are modulators of melanogenesis” (Eur J Med Chem, 2018).

The inhibition is how much of the control response was suppressed.

The test system of data set [1] is Melan-a. The data set can be described thus: Induction of melanogenesis in mouse Melan-a cells assessed as effect on tanning property at 40 uM after 48 hrs. In kind it is functional, cell-based.
The subject of data set [2] is Melan-a. The data set can be described thus: Inhibition of melanogenesis in mouse Melan-a cells assessed as effect on whitening property at 40 uM after 48 hrs. It is filed as functional, cell-based. A digest of the protocol: (§1)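 Melan-a murine melanocytes in RPMI 1640 with 10% FBS, penicillin/streptomycin and 200 nM PMA at 37 °C and 5% CO2. Seeded at 60,000 cells/well in 6-well plates and treated 48 h with 1–40 µM from 1000X DMSO stock (final 0.1% DMSO) or DMSO alone. For line 1, cells were pretreated 1 h with 1 µM ICI 182780. Melanin is read as A405, % of control.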

For data set [3], the target named is Estrogen receptor beta (Mus musculus) (UniProt O08537). The data set can be described thus: Binding affinity to ERbeta in mouse Melan-a cells. In kind it is cell-based.
In data set [4] the test system is Melan-a. Put plainly: Antimelanogenic activity in mouse Melan-a cells assessed as inhibition of UV irradiation-stimulated melanin synthesis at 40 uM measured after 48 hrs.
The test system of data set [5] is Melan-a. Put plainly: Decrease in tyrosinase mRNA expression in mouse Melan-a cells at 40 uM after 24 hrs by SYBR green dye based qRT-PCR analysis relative to control. It is filed as functional. A digest of the protocol:
(§2)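 Real-time PCR on Melan-a cells given 40 µM for 24 h. Total RNA was isolated with TRIzol, and Ct values of tyrosinase, TRP-1, TRP-2 and MITF were normalized to cyclophilin A1. Mean of three independent experiments in duplicate.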

The subject of data set [6] is Melan-a. The data set can be described thus: Inhibition of melanogenesis in mouse Melan-a cells assessed as reduction in melanin content at 40 uM after 72 hrs relative to control. In kind it is functional. An outline of the steps:
(§3)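 Melan-a cells in PMA-containing RPMI/10% FBS, treated 3 days at 40 µM (0.1% DMSO final) against DMSO-treated controls. Pellets were washed in PBS and extracted with water/EtOH–ether (1/1). Melanin was solubilized in 1 M NaOH/DMSO 90/10 at 80 °C for 1 h, read as A405 and expressed as % of control. Mean ± SEM, t test.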

In data set [7] the test system is Melan-a. The data set can be described thus: Effect on Rab27a expression in mouse Melan-a cells at 40 uM after 48 hrs by western blot analysis (reference value: 1). (In general: Immunoblotting shows a protein as a band on a membrane.)
The test system of data set [8] is Melan-a. Put plainly: Antimelanogenic activity in mouse Melan-a cells assessed as inhibition of alpha-MSH-stimulated melanin synthesis at 40 uM measured after 48 hrs.
The test system of data set [9] is Melan-a. Put plainly: Effect on MITF expression in mouse Melan-a cells at 40 uM after 48 hrs by western blot analysis (reference value: 1).
Data set [10] relates to Melan-a. Put plainly: Cytotoxicity against mouse Melan-a cells assessed as effect on cell viability at 40 uM after 24 to 72 hrs by trypan blue exclusion assay. It is filed as cell-based. An outline of the steps: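 Melan-a cells seeded at 60,000/well in 6-well plates and treated at 40 µM (0.1% DMSO) for the indicated times. Cells were trypsinized, pelleted at 4 °C, stained with 0.25% trypan blue in PBS and counted in a Malassez chamber. Viability % = [1 − (blue/total cells)] × 100. Mean ± SEM of three independent experiments in duplicate.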

Data set [11] concerns Melan-a. The data set can be described thus: Decrease in MITF mRNA expression in mouse Melan-a cells at 40 uM after 24 hrs by SYBR green dye based qRT-PCR analysis relative to control. In kind it is functional. An outline of the steps:
as §2
On the technique in general: Quantitative PCR measures a nucleic acid by following its amplification.

The test system of data set [12] is Melan-a. Put plainly: Effect on TRP1 expression in mouse Melan-a cells at 40 uM after 48 hrs by western blot analysis (reference value: 1).
The test system of data set [13] is Melan-a. Put plainly: Effect on TRP2 expression in mouse Melan-a cells at 40 uM after 48 hrs by western blot analysis (reference value: 1).
Data set [14] concerns Melan-a. Put plainly: Inhibition of melanogenesis in mouse Melan-a cells assessed as reduction in melanin content at 40 uM. In kind it is functional, cell-based.
The test system of data set [15] is Melan-a. The data set can be described thus: Inhibition of melanogenesis in mouse Melan-a cells assessed as effect on whitening property measured after 48 hrs. It is filed as functional, cell-based. A digest of the protocol:
as §1

Data set [16] concerns Melan-a. Put plainly: Decrease in TRP1 mRNA expression in mouse Melan-a cells at 40 uM after 24 hrs by SYBR green dye based qRT-PCR analysis relative to control. In kind it is functional. A digest of the protocol: as §2
Data set [17] has as its system Melan-a. The data set can be described thus: Effect on tyrosinase expression in mouse Melan-a cells at 40 uM after 48 hrs by western blot analysis (reference value: 1).
Data set [18] relates to Melan-a. The data set can be described thus: Inhibition of melanogenesis in mouse Melan-a cells assessed as effect on pigmentation at 40 uM after 72 hrs by photography. In kind it is functional, cell-based. A digest of the protocol: (§4)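 Melan-a cells treated with 40 µM or solvent vehicle for 3 days, then photographed to record pigmentation.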
For data set [19], the system named is Melan-a. The data set can be described thus: Decrease in TRP2 mRNA expression in mouse Melan-a cells at 40 uM after 24 hrs by SYBR green dye based qRT-PCR analysis relative to control. It is filed as functional. A digest of the protocol: as §2
The subject of data set [20] is Melan-a. The data set can be described thus: Cytotoxicity against mouse Melan-a cells assessed as effect on cell viability at <2 uM after 24 to 72 hrs by trypan blue exclusion assay. It is filed as cell-based.
Data set [21] concerns Melan-a. The data set can be described thus: Induction of melanogenesis in mouse Melan-a cells assessed as increase in melanin content at 40 uM after 72 hrs relative to control. In kind it is functional. A digest of the protocol: as §3
Data set [22] deals with Melan-a. Put plainly: Induction of melanogenesis in mouse Melan-a cells assessed as increase in melanin content at 40 uM. In kind it is functional, cell-based.
Data set [23] relates to Melan-a. The data set can be described thus: Induction of melanogenesis in mouse Melan-a cells assessed as pro-pigmentation at 40 uM after 48 hrs relative to control. In kind it is functional. A digest of the protocol: as §1
Data set [24] can be described thus: Photostability of the compound assessed as compound degradation under sunlight exposed for 6 days in EtOH solution measured in presence of UV-A filter Uvinul A by TLC method. It is filed as physicochemical. As to conditions: 144 h.
The nature of data set [25]: Photostability of the compound assessed as compound degradation under sunlight exposed for 6 days in EtOH solution measured by TLC method. It is filed as physicochemical. As to conditions: 144 h.
Data set [26] concerns Melan-a. The data set can be described thus: Induction of melanogenesis in mouse Melan-a cells assessed as effect on pigmentation at 40 uM after 72 hrs by photography. In kind it is functional, cell-based. A digest of the protocol: as §4
For data set [27], the target named is Estrogen receptor beta (Mus musculus) (UniProt O08537). The data set can be described thus: Agonist activity at ERbeta in mouse Melan-a cells assessed as increase in melanin content at 40 uM measured after 48 hrs in presence of ER antagonist ICI 182780. In kind it is cell-based. A digest of the protocol:
as §1

Data set [28] concerns Melan-a. Put plainly: Increase in TRP2 expression in mouse Melan-a cells at 40 uM after 48 hrs by Western blot analysis.
Data set [29] relates to Melan-a. The data set can be described thus: Increase in tyrosinase expression in mouse Melan-a cells at 40 uM after 48 hrs by Western blot analysis.
The subject of data set [30] is Melan-a. Put plainly: Increase in Rab27a expression in mouse Melan-a cells at 40 uM after 48 hrs by Western blot analysis.
Data set [31] has as its system Melan-a. The data set can be described thus: Induction of melanogenesis in mouse Melan-a cells assessed as increase in melanin content at 10 to 40 uM after 48 hrs. It is filed as functional, cell-based. An outline of the steps: as §1
Data set [32] has as its system Melan-a. Put plainly: Increase in TRP1 mRNA expression in mouse Melan-a cells at 40 uM after 24 hrs by SYBR green dye based qRT-PCR analysis. It is filed as functional, cell-based. A digest of the protocol:
as §2

Data set [33] deals with Melan-a. Put plainly: Increase in MITF mRNA expression in mouse Melan-a cells at 40 uM after 24 hrs by SYBR green dye based qRT-PCR analysis. In kind it is functional, cell-based. A digest of the protocol:
as §2

For data set [34], the system named is Melan-a. The data set can be described thus: Increase in TRP2 mRNA expression in mouse Melan-a cells at 40 uM after 24 hrs by SYBR green dye based qRT-PCR analysis. In kind it is functional, cell-based. A digest of the protocol: as §2
Data set [35] has as its system Melan-a. Put plainly: Increase in tyrosinase mRNA expression in mouse Melan-a cells at 40 uM after 24 hrs by SYBR green dye based qRT-PCR analysis. It is filed as functional, cell-based. An outline of the steps: as §2
In data set [36] the test system is Melan-a. Put plainly: Increase in MITF expression in mouse Melan-a cells at 40 uM after 48 hrs by Western blot analysis.
The subject of data set [37] is Melan-a. The data set can be described thus: Increase in TRP1 expression in mouse Melan-a cells at 40 uM after 48 hrs by Western blot analysis.

Calls of active or inactive are those of the source. The calls are words filed in the database; no cut-off is given here. Bounds are passed on as bounds.

Sequence of Estrogen receptor beta (Mus musculus) (O08537 whole entry): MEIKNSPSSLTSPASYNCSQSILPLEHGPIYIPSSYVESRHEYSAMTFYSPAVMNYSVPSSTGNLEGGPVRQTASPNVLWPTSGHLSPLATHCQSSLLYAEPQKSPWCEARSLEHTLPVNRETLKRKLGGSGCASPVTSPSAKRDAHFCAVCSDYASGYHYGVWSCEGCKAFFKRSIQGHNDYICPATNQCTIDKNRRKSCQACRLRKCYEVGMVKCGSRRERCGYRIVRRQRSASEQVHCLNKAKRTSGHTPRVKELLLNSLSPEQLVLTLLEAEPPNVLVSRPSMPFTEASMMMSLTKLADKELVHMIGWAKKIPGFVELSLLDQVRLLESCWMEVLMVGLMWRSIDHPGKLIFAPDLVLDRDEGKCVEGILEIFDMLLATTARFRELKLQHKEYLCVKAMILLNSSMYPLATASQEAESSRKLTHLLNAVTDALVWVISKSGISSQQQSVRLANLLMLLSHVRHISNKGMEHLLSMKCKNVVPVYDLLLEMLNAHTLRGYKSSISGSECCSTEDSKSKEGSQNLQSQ

Regarding `COc1cc2ccc(=O)oc2cc1OC/C=C(\C)CCC=C(C)C`, the result in the data set with Melan-a [1] was inactive. The inhibition result with Melan-a [2] was “inactive”.

As for `COc1c(OC/C=C(\C)CCC=C(C)C)ccc2ccc(=O)oc12`, the outcome in the data set with Melan-a [1] was inactive. Also, the inhibition entry with Melan-a [2] is “inactive”.

Consider `CC(C)=CCC/C(C)=C/CC/C(C)=C/COc1ccc2ccc(=O)oc2c1` [UMBELLIPRENIN], for which, in data set [3], the outcome was Active. For the same molecule, the inhibition result in the data set with Melan-a [4], in the data set on Melan-a [8] and with Melan-a [18] was “Active” throughout. Moreover, the “fold change (FC)” value in the data set with Melan-a [5] is recorded as more than 2; with Melan-a [7], 0.3; in the data set with Melan-a [9] it was 0.5; in the data set with Melan-a [11] it was more than 2; with Melan-a [12], 0.1; with Melan-a [13], 0.3. For the same molecule, the results for the “fold change (FC)” value in the data set with Melan-a [16], in the data set on Melan-a [17] and in the data set on Melan-a [19] were more than 2, 1.6 and more than 2, respectively. Further, the inhibition at 40 µM in the data set with Melan-a [6] is more than 70%. Besides, in the data set on Melan-a [10], the Activity result is recorded as “Non-Toxic”. Besides, the inhibition result in the data set with Melan-a [14] and in the data set on Melan-a [15] was “Dose-dependent effect” throughout.

For `CC(C)=CCC/C(C)=C/COc1c2ccoc2cc2oc(=O)ccc12` [BERGAMOTTIN], the Activity result in the data set with Melan-a [20] was “Toxic”.

Regarding `CC(C)=CCC/C(C)=C/COc1ccc2ccc(=O)oc2c1` [AURAPTENE], the outcome (in data set [3]; with Melan-a [26]) was Active. In addition, the “fold change (FC)” value in the data set on Melan-a [21] amounted to 2; in the data set on Melan-a [23], 1.3. For the same molecule, the figures for the Activity result in the data set with Melan-a [10] and in the data set on Melan-a [22] were “Non-Toxic” and “Dose-dependent effect”, respectively. Besides, the Stability entry is “Stable” in [24] and “Unstable” in data set [25].

For the molecule `CC(C)=CCC/C(C)=C/COc1c2occc2cc2ccc(=O)oc12`, the Activity result with Melan-a [20] is “Toxic”.

Take `CC(C)=CCOc1c2occc2cc2ccc(=O)oc12` [PENTOSALEN]: the Activity result in the data set with Melan-a [20] is given as “Toxic”. Also, the outcome in the data set with Melan-a [1] was inactive. Moreover, in the data set with Melan-a [2], the inhibition result is “inactive”.

For `CC(C)=CCOc1ccc2ccc(=O)oc2c1` [7-PRENYLOXYCOUMARIN], the result (in data set [27]; in data set [3]; with Melan-a [28]; in the data set with Melan-a [29]; with Melan-a [30]; with Melan-a [31]) was Active. For the same molecule, the outcome in the data set on Melan-a [32], in the data set with Melan-a [33], in the data set on Melan-a [34], in the data set with Melan-a [35], in the data set on Melan-a [36] and in the data set with Melan-a [37] was Active. Further, in the data set on Melan-a [26], the outcome was Active. For the same molecule, the “fold change (FC)” value in the data set on Melan-a [21] is given as 6. Also, the Activity entry in the data set on Melan-a [10] was “Non-Toxic”; in the data set on Melan-a [22], “Dose-dependent effect”. In addition, the Stability result was “Stable” in [24] and “Unstable” in data set [25].

As for `O=c1ccc2ccc(O)cc2o1` [UMBELLIFERONE], the Activity entry in the data set on Melan-a [10] was “Non-Toxic”. Also, the result in the data set with Melan-a [1] was inactive. In the data set on Melan-a [2], the inhibition result is “inactive”.

Regarding `COc1c(OCC=C(C)C)ccc2ccc(=O)oc12`, the result with Melan-a [1] was inactive. Also, the inhibition result in the data set on Melan-a [2] is “inactive”.

For `CC(C)=CCOc1c2ccoc2cc2oc(=O)ccc12` [ISOIMPERATORIN], the Activity result in the data set with Melan-a [20] is “Toxic”.

As for `COc1cc(OC/C=C(\C)CCC=C(C)C)c2ccc(=O)oc2c1`, the outcome in the data set on Melan-a [1] was inactive. For the same molecule, the inhibition entry in the data set on Melan-a [2] is “inactive”.
